Assay results published in ChEMBL document CHEMBL1132551, “Selective inhibitors of glial GABA uptake: synthesis, absolute stereochemistry, and pharmacology of the enantiomers of 3-hydroxy-4-amino-4,5,6,7-tetrahydro-1,2-benzisoxazole (exo-THPO) and analogues” (J Med Chem, 1999).

Assays:
Mus musculus [1] = species on record: Mus musculus; assay: Effect on glial GABA(1 uM) uptake was measured using astrocytes cultured from cerebral cortices of new born mice.; format: functional, organism-based
Mus musculus [2] = species on record: Mus musculus; assay: Effect on neuronal GABA(1 uM) uptake was measured using neurons cultured from cerebral cortices of 15-day-old mouse embryos.; format: functional, organism-based
Rattus norvegicus = species on record: Rattus norvegicus; assay: Inhibition of GABA uptake into crude synaptosomes prepared from adult rat brain; format: functional
How it was run: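 Crude synaptosomes from adult rat brain were preincubated with inhibitor for 10 min at 20 °C. Uptake was then run at 0.05 μM GABA.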

[3] = The apparent partition coefficient(D) in cyclohexane-0.05 M phosphate buffer (pH 7.4) at 21 degree celsius.; format: physicochemical
How it was run: (§1)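 Organic and aqueous phases were mutually saturated at 21 °C. Compound was dissolved in the aqueous buffer at (2–3) × 10^-5 M and shaken 10–15 min to equilibrium. Phases were separated by centrifugation for 3–5 min. Aqueous concentration before and after distribution was measured by HPLC, and D was reported as log D.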

[4] = The apparent partition coefficient(D) in n-octanol-0.05 M phosphate buffer (pH 7.4) at 21 degree celsius.; format: physicochemical; how it was run: as §1
[5] = Hydrolysis was studied in 0.02 M phosphate buffer containing 80% human plasma (pH 7.4) at 37 degree celsius.; format: ADME, cell-free
How it was run: (§2)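 Initial compound concentration was (2–3) × 10^-5 M, held at 37 °C. Samples taken over time were deproteinized with EtOH and centrifuged 3–5 min. Supernatant was analyzed by RP-HPLC at 220 nm; half-life was derived from residual compound over time.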

[6] = Hydrolysis was studied in 0.02 M aqueous phosphate buffer (pH 7.4) at 37 degree celsius.; format: ADME
How it was run: (§3)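 Prodrug stock in MeCN–H2O was added to prewarmed buffer, giving (2–3) × 10^-5 M final. Tubes were held at 37 ± 0.2 °C and sampled over time for RP-HPLC at 220 nm, quantified by peak area against standards. Pseudo-first-order rate constants came from slopes of log residual prodrug versus time, expressed as t1/2.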

[7] = Hydrolysis was studied in 0.02 M phosphate buffer containing 80% human plasma (pH 7.4) at 37 degree celsius; stable; format: ADME, cell-free; how it was run: as §2
[8] = Hydrolysis was studied in 0.02 M aqueous phosphate buffer (pH 7.4) at 37 degree celsius; stable; format: ADME; how it was run: as §3

For `N[C@@H]1CCCc2onc(O)c21`, the IC50 (Mus musculus [1]) was 281 µM, the IC50 (Mus musculus [2]) was 681 µM and the IC50 (Rattus norvegicus) was 118 µM.

Work on `CN[C@H]1CCCc2onc(O)c21` yielded an IC50 (Rattus norvegicus) greater than 300 µM.

With `Oc1noc2c1CNCC2` the IC50 (Mus musculus [1]) was 268 µM, the IC50 (Mus musculus [2]) was 530 µM and the IC50 (Rattus norvegicus) was 162 µM.

`OCCNC1CCCc2onc(O)c21` (stereo not drawn) gave an IC50 (Mus musculus [1]) greater than 500 µM, an IC50 (Mus musculus [2]) greater than 1000 µM and an IC50 (Rattus norvegicus) of 173 µM.

With `CNC1CCCc2on(COC(=O)C(C)(C)C)c(=O)c21` (stereo not drawn) the logD [3] was -1.4, the logD [4] was 0.05 and the half-life [5] was 0.117 h. For the same molecule, the half-life [6] was 267 h.

Molecule `O=C(O)[C@@H]1CCCNC1` [(R)-NIPECOTIC ACID] has an IC50 (Mus musculus [1]) of 16 µM, an IC50 (Mus musculus [2]) of 12 µM and an IC50 (Rattus norvegicus) of 5 µM.

`Oc1noc2c1C(N1CCCC1)CCC2` (stereo not drawn) gave an IC50 (Mus musculus [1]) greater than 500 µM, an IC50 (Mus musculus [2]) greater than 1000 µM and an IC50 (Rattus norvegicus) of 201 µM.

For `NC1CCCc2onc(O)c21` (stereo not drawn), the IC50 (Mus musculus [1]) was 208 µM, the IC50 (Mus musculus [2]) was 883 µM and the IC50 (Rattus norvegicus) was 181 µM.

With `CNC1CCCc2snc(O)c21` (stereo not drawn) the IC50 (Mus musculus [1]) was greater than 500 µM, the IC50 (Mus musculus [2]) was greater than 1000 µM and the IC50 (Rattus norvegicus) was 242 µM.

Molecule `CCNC1CCCc2onc(O)c21` (stereo not drawn) has an IC50 (Mus musculus [1]) of 278 µM, an IC50 (Mus musculus [2]) of 391 µM and an IC50 (Rattus norvegicus) of 105 µM.

Molecule `NC1CCCc2snc(O)c21` (stereo not drawn) has an IC50 (Mus musculus [1]) greater than 500 µM, an IC50 (Mus musculus [2]) greater than 1000 µM and an IC50 (Rattus norvegicus) of 290 µM.

With `CNC1CCCc2onc(O)c21` (stereo not drawn) the logD [4] was -2.3, the T1/2 [7] was “stable” and the T1/2 [8] was “stable”. For the same molecule, the IC50 (Mus musculus [1]) was 28 µM, the IC50 (Mus musculus [2]) was 423 µM and the IC50 (Rattus norvegicus) was 63 µM.

In the case of `N[C@H]1CCCc2onc(O)c21`, the IC50 (Rattus norvegicus) is reported as greater than 300 µM.

In the case of `C=CCNC1CCCc2onc(O)c21` (stereo not drawn), the IC50 (Mus musculus [1]) is reported as greater than 500 µM, the IC50 (Mus musculus [2]) is reported as greater than 1000 µM and the IC50 (Rattus norvegicus) is reported as 98 µM.

`CN(C)C1CCCc2onc(O)c21` (stereo not drawn) gave an IC50 (Mus musculus [1]) greater than 500 µM, an IC50 (Mus musculus [2]) greater than 1000 µM and an IC50 (Rattus norvegicus) of 291 µM.

For `CNC1CCCc2onc(OCOC(=O)C(C)(C)C)c21` (stereo not drawn), the logD [3] was -0.17, the logD [4] was 0.65 and the half-life [5] was 0.25 h. It also gave a half-life [6] of 75 h.

`O=C(O)C1=CCCNC1` [GUVACINE] showed an IC50 (Mus musculus [1]) of 29 µM, an IC50 (Mus musculus [2]) of 32 µM and an IC50 (Rattus norvegicus) of 12 µM.

For `CN[C@@H]1CCCc2onc(O)c21`, the IC50 (Mus musculus [1]) was 60 µM, the IC50 (Mus musculus [2]) was 510 µM and the IC50 (Rattus norvegicus) was 39 µM.

Work on `CC(=O)OCCNC1CCCc2onc(O)c21` (stereo not drawn) yielded an IC50 (Mus musculus [1]) greater than 500 µM, an IC50 (Mus musculus [2]) greater than 1000 µM and an IC50 (Rattus norvegicus) of 125 µM.
